Data as given in ChEMBL document CHEMBL4014345, “Development of Selective Clk1 and -4 Inhibitors for Cellular Depletion of Cancer-Relevant Proteins” (J Med Chem, 2017).
Activity calls are given as the source filed them. The rule behind the calls is not given here.

Key:
[1] = biological target: T1, Dual specificity protein kinase CLK1/CLK4 (Homo sapiens, UniProt Q9HAZ1+P49759); experiment: Inhibition of CLK1/4 in human T24 cells assessed as down regulation of HDAC1 expression at 10 uM after 3 days by Western blot analysis relative to control; assay type: cell-based
Procedure, shortened: (§1)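 T24 or MDA-MB-231 cells were grown in DMEM to 70% confluency. The medium was replaced with compound diluted in DMEM, and cells were kept 3 days. Total protein was immunoblotted with monoclonal antibodies in 3% BSA/PBS against EGFR, p70S6K α, PARP-1, ERK2, HDAC1, CD44, PCNA and GRP94.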

[2] = biological target: T2, Dual specificity protein kinase CLK1 (Homo sapiens, UniProt P49759); experiment: Inhibition of recombinant human GST-tagged Clk1 expressed in Escherichia coli using RS repeat substrate peptide after 15 mins in presence of [gamma-32]-ATP
Target sequence in this assay (P49759 whole entry): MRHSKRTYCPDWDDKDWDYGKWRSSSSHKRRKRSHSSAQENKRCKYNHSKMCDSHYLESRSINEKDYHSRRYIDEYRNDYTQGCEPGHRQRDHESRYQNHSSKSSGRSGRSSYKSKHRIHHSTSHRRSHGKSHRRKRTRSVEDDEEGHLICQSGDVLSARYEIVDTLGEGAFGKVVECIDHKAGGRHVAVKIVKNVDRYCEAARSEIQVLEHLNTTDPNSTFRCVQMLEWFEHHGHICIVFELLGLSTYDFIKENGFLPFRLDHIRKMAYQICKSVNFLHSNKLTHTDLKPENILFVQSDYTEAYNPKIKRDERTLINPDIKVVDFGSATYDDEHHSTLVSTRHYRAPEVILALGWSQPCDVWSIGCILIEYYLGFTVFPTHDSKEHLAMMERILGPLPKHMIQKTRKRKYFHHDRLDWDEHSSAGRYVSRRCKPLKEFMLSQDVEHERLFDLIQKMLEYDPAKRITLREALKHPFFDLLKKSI

[3] = biological target: T2, Dual specificity protein kinase CLK1; experiment: Inhibition of recombinant human GST-tagged Clk1 expressed in Escherichia coli at 100 nM using RS repeat substrate peptide after 15 mins in presence of [gamma-32]-ATP
Target sequence in this assay (P49759 whole entry, looked up): as the sequence (P49759 whole entry) above

[4] = biological target: T1, Dual specificity protein kinase CLK1/CLK4; experiment: Inhibition of CLK1/4 in human MDA-MB-231 cells assessed as down regulation of EGFR expression at 20 uM after 3 days by Western blot analysis relative to control; assay type: cell-based; procedure, shortened: as §1
[5] = biological target: T2, Dual specificity protein kinase CLK1; experiment: Inhibition of recombinant human GST-tagged Clk1 expressed in Escherichia coli at 1 uM using RS repeat substrate peptide after 15 mins in presence of [gamma-32]-ATP
Target sequence in this assay (P49759 whole entry, looked up): as the sequence (P49759 whole entry) above

[6] = biological target: Dual specificity protein kinase CLK4 (Mus musculus, UniProt O35493); experiment: Inhibition of recombinant GST-tagged mouse CLK4 using GRSRSRSRSRSR as substrate after 30 mins in presence of [gamma-32P]-ATP by scintillation counting method
Dual specificity protein kinase CLK4, sequence (O35493 whole entry): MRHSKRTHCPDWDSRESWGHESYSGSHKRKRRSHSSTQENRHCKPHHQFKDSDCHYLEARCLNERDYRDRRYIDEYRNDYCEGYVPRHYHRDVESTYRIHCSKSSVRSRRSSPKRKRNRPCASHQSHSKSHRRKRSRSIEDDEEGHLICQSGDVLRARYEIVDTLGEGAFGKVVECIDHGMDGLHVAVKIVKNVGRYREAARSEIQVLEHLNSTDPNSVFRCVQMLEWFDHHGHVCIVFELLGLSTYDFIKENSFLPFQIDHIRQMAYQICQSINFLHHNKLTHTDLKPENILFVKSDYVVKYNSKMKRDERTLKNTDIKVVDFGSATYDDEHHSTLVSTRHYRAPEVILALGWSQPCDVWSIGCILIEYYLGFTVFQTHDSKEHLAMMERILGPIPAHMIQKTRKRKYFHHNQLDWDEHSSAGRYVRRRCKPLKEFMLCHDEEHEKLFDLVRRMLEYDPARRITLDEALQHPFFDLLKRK

PBL = experiment: Cytotoxicity against human PBL after 2 days by MTT assay; assay type: cell-based; settings: 48 h
Procedure, shortened: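 Cells plated at 30 000 per well with test compounds or DMSO control for 2 days, then MTT read-out. LC50 reported as the mean of at least two independent experiments.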

[7] = biological target: T1, Dual specificity protein kinase CLK1/CLK4; experiment: Inhibition of CLK1/4 in human HepG2 cells assessed as down regulation of HDAC1 expression at 20 uM after 3 days by Western blot analysis relative to control; assay type: cell-based
Procedure, shortened: (§2)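 HepG2 cells were grown in DMEM to 70% confluency, then the medium was replaced with compound diluted in DMEM. After 3 days, total protein was immunoblotted with monoclonal antibodies including HDAC1 and p70S6K.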

[8] = biological target: SRSF protein kinase 2 (Homo sapiens) (UniProt P78362); experiment: Inhibition of SRPK2 (unknown origin) at 1 uM
SRSF protein kinase 2 (Homo sapiens), sequence (P78362 whole entry, looked up): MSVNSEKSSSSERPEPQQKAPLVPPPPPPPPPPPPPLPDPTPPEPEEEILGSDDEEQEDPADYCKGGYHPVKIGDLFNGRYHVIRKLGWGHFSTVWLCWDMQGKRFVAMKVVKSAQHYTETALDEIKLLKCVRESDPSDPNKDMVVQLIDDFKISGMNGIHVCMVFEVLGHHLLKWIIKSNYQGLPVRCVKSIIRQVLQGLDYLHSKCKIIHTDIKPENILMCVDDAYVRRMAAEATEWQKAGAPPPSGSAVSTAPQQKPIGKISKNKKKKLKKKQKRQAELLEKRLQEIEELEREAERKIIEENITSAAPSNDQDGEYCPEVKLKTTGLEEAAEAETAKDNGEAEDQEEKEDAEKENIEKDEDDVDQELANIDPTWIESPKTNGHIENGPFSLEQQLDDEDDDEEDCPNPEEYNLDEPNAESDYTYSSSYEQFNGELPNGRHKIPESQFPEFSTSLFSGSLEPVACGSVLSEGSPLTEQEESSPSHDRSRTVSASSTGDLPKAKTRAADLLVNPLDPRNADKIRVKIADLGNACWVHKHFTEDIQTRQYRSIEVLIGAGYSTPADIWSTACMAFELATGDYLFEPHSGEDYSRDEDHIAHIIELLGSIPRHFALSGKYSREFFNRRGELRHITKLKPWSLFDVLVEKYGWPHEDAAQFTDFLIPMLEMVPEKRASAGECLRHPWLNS
Procedure, shortened: (§3)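 Tested in a commercial kinase profiling panel at an ATP concentration of 100 μM. Data are the mean of duplicates that differed by less than 7%.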

T-24 [9] = experiment: Down regulation of ERK2 expression in human T24 cells at 1.25 to 10 uM after 3 days by Western blot analysis; assay type: functional, cell-based; procedure, shortened: as §1
[10] = biological target: T1, Dual specificity protein kinase CLK1/CLK4; experiment: Inhibition of CLK1/4 in human MDA-MB-231 cells assessed as down regulation of EGFR expression at 10 uM after 3 days by Western blot analysis relative to control; assay type: cell-based; procedure, shortened: as §1
[11] = biological target: T1, Dual specificity protein kinase CLK1/CLK4; experiment: Inhibition of CLK1/4 in human MDA-MB-231 cells assessed as down regulation of S6 kinase expression at 20 uM after 3 days by Western blot analysis relative to control; assay type: cell-based; procedure, shortened: as §1
HepG2 = experiment: Cytotoxicity against human HepG2 cells assessed as growth inhibition after 5 days by MTT assay; assay type: functional; settings: HepG2, 120 h
Procedure, shortened: (§4)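 They were seeded at 5000 cells per well onto compound or DMSO (0.2% final). Plates were kept 5 days at 37 °C in 5% CO2 with no medium change, then read by MTT.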

[12] = biological target: Serine/threonine-protein kinase haspin (Homo sapiens) (UniProt Q8TF76); experiment: Inhibition of MBP-Haspin (unknown origin) at 1 uM after 10 mins by TR-FRET assay; procedure, shortened: as §3
Serine/threonine-protein kinase haspin (Homo sapiens), sequence (Q8TF76 whole entry): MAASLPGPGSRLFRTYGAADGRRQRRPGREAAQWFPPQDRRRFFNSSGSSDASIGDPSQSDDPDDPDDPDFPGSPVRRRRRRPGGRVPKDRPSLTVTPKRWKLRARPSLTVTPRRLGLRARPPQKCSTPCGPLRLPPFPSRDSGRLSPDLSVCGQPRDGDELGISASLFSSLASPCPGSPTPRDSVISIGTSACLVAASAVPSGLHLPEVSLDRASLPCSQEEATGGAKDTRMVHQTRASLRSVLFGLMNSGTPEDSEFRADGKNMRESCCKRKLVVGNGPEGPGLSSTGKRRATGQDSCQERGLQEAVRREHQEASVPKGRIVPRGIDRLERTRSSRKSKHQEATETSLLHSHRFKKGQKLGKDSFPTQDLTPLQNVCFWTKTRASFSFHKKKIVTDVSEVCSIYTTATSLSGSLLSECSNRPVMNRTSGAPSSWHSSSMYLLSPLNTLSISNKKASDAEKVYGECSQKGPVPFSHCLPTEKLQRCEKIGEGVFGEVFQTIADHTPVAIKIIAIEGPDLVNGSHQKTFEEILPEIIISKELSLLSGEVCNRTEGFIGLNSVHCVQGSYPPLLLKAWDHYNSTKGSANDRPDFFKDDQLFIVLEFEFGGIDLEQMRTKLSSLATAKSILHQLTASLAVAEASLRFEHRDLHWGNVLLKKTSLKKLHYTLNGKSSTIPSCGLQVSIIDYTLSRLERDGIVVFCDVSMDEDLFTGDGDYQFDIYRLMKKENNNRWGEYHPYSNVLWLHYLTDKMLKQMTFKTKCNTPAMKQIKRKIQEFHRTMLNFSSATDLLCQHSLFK

[13] = biological target: T1, Dual specificity protein kinase CLK1/CLK4; experiment: Inhibition of CLK1/4 in human HepG2 cells assessed as down regulation of S6 kinase expression at 20 uM after 3 days by Western blot analysis relative to control; assay type: cell-based; procedure, shortened: as §2
[14] = biological target: Dual specificity protein kinase CLK4 (Mus musculus) (UniProt O35493); experiment: Inhibition of recombinant GST-tagged mouse CLK4 using GRSRSRSRSRSR as substrate at 1 uM after 30 mins in presence of [gamma-32P]-ATP by scintillation counting method
Dual specificity protein kinase CLK4 (Mus musculus), sequence (O35493 whole entry, looked up): as the sequence (O35493 whole entry) above

[15] = biological target: Dual specificity tyrosine-phosphorylation-regulated kinase 4 (Homo sapiens) (UniProt Q9NR20); experiment: Inhibition of DYRK4 (unknown origin) using KKISGRLSPIMTEQ-NH2 as substrate at 1 uM after 15 mins in presence of [gamma-32P]-ATP
Dual specificity tyrosine-phosphorylation-regulated kinase 4 (Homo sapiens), sequence (Q9NR20 whole entry): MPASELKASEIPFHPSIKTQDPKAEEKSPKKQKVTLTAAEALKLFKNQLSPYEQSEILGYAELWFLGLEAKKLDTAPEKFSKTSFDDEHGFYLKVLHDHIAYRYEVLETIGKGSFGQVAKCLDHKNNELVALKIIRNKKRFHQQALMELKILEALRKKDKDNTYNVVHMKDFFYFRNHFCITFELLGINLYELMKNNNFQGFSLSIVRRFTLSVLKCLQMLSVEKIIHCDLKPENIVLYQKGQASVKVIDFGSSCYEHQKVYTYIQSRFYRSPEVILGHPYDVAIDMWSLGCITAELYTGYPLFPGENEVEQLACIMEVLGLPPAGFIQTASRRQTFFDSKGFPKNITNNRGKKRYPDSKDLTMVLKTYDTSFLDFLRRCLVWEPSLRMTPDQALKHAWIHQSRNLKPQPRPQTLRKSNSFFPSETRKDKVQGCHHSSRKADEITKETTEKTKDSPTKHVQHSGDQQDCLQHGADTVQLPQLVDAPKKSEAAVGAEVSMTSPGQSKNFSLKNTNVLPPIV

[16] = biological target: T1, Dual specificity protein kinase CLK1/CLK4; experiment: Inhibition of CLK1/4 in human MDA-MB-231 cells assessed as down regulation of S6 kinase expression at 10 uM after 3 days by Western blot analysis relative to control; assay type: cell-based; procedure, shortened: as §1
[17] = biological target: T1, Dual specificity protein kinase CLK1/CLK4; experiment: Inhibition of CLK1/4 in human T24 cells assessed as down regulation of HDAC1 expression at 5 uM after 3 days by Western blot analysis relative to control; assay type: cell-based; procedure, shortened: as §1
[18] = biological target: T1, Dual specificity protein kinase CLK1/CLK4; experiment: Inhibition of CLK1/4 in human MDA-MB-231 cells assessed as down regulation of EGFR expression at 2.5 uM after 3 days by Western blot analysis relative to control; assay type: cell-based; procedure, shortened: as §1
MDA-MB-231 [19] = experiment: Cytotoxicity against human MDA-MB-231 cells assessed as growth inhibition after 5 days by MTT assay; assay type: functional; settings: MDA-MB-231, 120 h; procedure, shortened: as §4
T-24 [20] = experiment: Down regulation of PARP1 expression in human T24 cells at 1.25 to 10 uM after 3 days by Western blot analysis; assay type: functional, cell-based; procedure, shortened: as §1
[21] = biological target: Dual specificity tyrosine-phosphorylation-regulated kinase 1B (Homo sapiens, UniProt Q9Y463); experiment: Inhibition of full length recombinant GST-tagged human DYRK1B expressed in baculovirus using KKISGRLSPIMTEQ-NH2 as substrate at 1 uM after 15 mins
Dual specificity tyrosine-phosphorylation-regulated kinase 1B, sequence (Q9Y463 whole entry, looked up): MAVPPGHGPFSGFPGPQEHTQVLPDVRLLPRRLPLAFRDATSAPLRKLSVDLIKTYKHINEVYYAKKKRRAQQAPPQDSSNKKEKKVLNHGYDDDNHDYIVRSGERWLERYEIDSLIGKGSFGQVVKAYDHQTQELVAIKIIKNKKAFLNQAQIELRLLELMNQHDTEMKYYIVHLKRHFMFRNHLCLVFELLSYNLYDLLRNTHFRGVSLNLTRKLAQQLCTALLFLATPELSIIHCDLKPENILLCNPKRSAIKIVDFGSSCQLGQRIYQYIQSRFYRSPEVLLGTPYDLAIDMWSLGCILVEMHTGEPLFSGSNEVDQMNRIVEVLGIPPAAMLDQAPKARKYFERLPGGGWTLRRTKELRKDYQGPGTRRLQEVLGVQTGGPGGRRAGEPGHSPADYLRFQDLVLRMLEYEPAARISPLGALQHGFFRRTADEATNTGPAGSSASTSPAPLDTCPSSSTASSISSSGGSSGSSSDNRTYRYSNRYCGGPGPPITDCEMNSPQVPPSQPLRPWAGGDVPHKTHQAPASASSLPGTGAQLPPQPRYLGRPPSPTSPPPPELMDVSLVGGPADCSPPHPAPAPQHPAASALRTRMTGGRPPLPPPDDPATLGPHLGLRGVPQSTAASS

T-24 [22] = experiment: Down regulation of PCNA expression in human T24 cells at 1.25 to 10 uM after 3 days by Western blot analysis; assay type: functional, cell-based; procedure, shortened: as §1
[23] = biological target: Dual specificity tyrosine-phosphorylation-regulated kinase 3 (Homo sapiens) (UniProt O43781); experiment: Inhibition of DYRK3 (unknown origin) using KKISGRLSPIMTEQ-NH2 as substrate at 1 uM after 15 mins in presence of [gamma-32P]-ATP
Dual specificity tyrosine-phosphorylation-regulated kinase 3 (Homo sapiens), sequence (O43781 whole entry): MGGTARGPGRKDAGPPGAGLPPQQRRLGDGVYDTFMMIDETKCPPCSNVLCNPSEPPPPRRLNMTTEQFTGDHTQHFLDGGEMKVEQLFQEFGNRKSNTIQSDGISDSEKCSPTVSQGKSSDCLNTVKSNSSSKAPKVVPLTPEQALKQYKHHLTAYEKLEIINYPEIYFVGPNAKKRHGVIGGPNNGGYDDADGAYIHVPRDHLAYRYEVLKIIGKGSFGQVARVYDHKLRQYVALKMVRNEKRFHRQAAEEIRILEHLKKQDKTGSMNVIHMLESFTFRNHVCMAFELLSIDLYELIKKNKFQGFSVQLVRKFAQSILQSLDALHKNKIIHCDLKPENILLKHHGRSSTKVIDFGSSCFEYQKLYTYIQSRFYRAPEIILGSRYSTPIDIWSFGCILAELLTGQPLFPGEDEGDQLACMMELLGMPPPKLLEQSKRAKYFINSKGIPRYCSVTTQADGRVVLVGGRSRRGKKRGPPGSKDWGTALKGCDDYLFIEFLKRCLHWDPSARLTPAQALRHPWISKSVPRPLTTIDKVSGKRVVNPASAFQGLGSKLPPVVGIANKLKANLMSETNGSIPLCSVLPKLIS

[24] = biological target: T1, Dual specificity protein kinase CLK1/CLK4; experiment: Inhibition of CLK1/4 in human T24 cells assessed as down regulation of EGFR expression at 5 uM after 3 days by Western blot analysis relative to control; assay type: cell-based; procedure, shortened: as §1
[25] = biological target: Dual specificity protein kinase CLK3 (Mus musculus) (UniProt O35492); experiment: Inhibition of recombinant GST-tagged mouse CLK3 using GRSRSRSRSRSR as substrate at 1 uM after 30 mins in presence of [gamma-32P]-ATP by scintillation counting method
Dual specificity protein kinase CLK3 (Mus musculus), sequence (O35492 whole entry): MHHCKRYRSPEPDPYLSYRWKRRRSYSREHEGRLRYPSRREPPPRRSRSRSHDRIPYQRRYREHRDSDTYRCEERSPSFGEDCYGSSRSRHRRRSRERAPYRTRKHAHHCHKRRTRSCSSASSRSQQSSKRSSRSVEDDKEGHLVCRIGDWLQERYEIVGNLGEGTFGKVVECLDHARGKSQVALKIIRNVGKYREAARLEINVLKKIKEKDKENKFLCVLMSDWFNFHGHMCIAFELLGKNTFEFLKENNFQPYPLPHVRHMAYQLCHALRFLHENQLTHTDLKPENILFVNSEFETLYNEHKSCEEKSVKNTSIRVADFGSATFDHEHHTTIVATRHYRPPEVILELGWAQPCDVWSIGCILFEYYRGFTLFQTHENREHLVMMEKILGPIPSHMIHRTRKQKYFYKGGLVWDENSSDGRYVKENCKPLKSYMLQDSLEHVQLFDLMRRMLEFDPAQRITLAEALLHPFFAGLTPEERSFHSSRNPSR

MDA-MB-231 [26] = experiment: Down regulation of CD44 expression in human MDA-MB-231 cells at 2.5 to 20 uM after 3 days by Western blot analysis; assay type: functional, cell-based; procedure, shortened: as §1
MDA-MB-231 [27] = experiment: Down regulation of ERK2 expression in human MDA-MB-231 cells at 2.5 to 20 uM after 3 days by Western blot analysis; assay type: functional, cell-based; procedure, shortened: as §1

With `COc1ccc2sc(C(=O)N(C)Cc3cccc(F)c3)cc2c1` the inhibition [1] was 50.2%, the IC50 [2] was 6.9 to 7 nM and the inhibition [3] was 80%. It also gave an inhibition [4] of 56.2%, an inhibition [5] of 92% and an IC50 [6] of 2.3 nM. The LC50 (PBL) was 29400 nM, the inhibition [7] was 44% and the inhibition [8] was 7%. For the same molecule, the Activity (T-24 [9]) was “inactive”, the inhibition [10] was 54.1% and the inhibition [11] was 41.4%. It also gave a GI50 (HepG2) of 2800 nM, an inhibition [12] of 12% and an inhibition [13] of 44%. For the same molecule, the inhibition [14] was 101%, the inhibition [15] was “inactive” and the inhibition [16] was 33.1%. It also gave an inhibition [17] of 47.6%, an inhibition [18] of 47.5% and a GI50 (MDA-MB-231 [19]) of 9600 nM. For the same molecule, the Activity (T-24 [20]) was “inactive”, the inhibition [21] was 77% and the Activity (T-24 [22]) was “inactive”. For the same molecule, the inhibition [23] was “inactive”, the inhibition [24] was 52.6% and the inhibition [25] was 58%. For the same molecule, the Activity (MDA-MB-231 [26]) was “inactive” and the Activity (MDA-MB-231 [27]) was “inactive”.
